Where a SMILES comes first, the peptide text is derived from it. The star is where a group is joined. Cbz = O=C(OCc1ccccc1)*
Tests used:
Assay type in all cases: cell-based
[1] = test system: proteasome (β2 and β5 subunits) in HEK-293T cells; settings: then 3 at 500 nM 1 h; for increase of proteasome labeling over DMSO treated samples: modulator 25 μM 1 h; for effect of inhibitor on labeling by 3: inhibitor at two concentrations 1 h; for change of proteasome activity: modulator 5 μM 1 h
Procedure, shortened: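 HEK-293T cells pre-treated 1 h with the test compound (stimulators and inhibitors, each at two concentrations) or DMSO. BODIPY-epoxomicin probe then added at 500 nM for 1 h (2 h total). Proteasome bound by the probe is resolved by SDS-PAGE and in-gel fluorescence is scanned. β2 and β5 band signals are quantified and normalised to DMSO; error bars are standard deviation.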

[2] = test system: proteasome in HEK-293T cells; test: Flow cytometry with probe 3; settings: modulator 1 h, then 3 for 1 h, rinsed with PBS
Procedure, shortened: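 HEK-293T cells get the test compound (stimulator or inhibitor) for 1 h. The BODIPY-epoxomicin probe is then added and incubated another hour. Cells are pelleted and rinsed with PBS to remove unreacted probe. Probe fluorescence is measured by flow cytometry against DMSO-treated samples.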

[3] = test system: proteasome in HEK-293T cells; test: Confocal microscopy with probe 3; settings: modulator 25 μM 1 h, then 3 at 500 nM 1 h, PBS wash
Procedure, shortened: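 HEK-293T cells on poly-D-lysine-coated glass coverslip chambers; test compound (proteasome stimulator or inhibitor) at 25 μM for 1 h, then BODIPY-epoxomicin probe at 500 nM for another hour. PBS wash removes extracellular or unbound probe. Controls: DMSO plus probe (basal activity) and DMSO without probe. Imaged by confocal in bright field and BodipyFL green channel, with overlay.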

Compound	increase of proteasome labeling over DMSO treated samples [1]	effect of inhibitor on labeling by 3 [1]	change of fluorescent signal of 3 over DMSO treated samples (flow cytometry) [2]	change of intracellular fluorescent signal of 3 (confocal microscopy) [3]	change of proteasome activity [1]
CCCCC/C=C\C/C=C\C/C=C\C/C=C\CCCC(=O)Nc1ccc(O)cc1 [AM-404]	at least 40%	–	–	–	–
CC(C)C[C@@H](C=O)NC(=O)[C@H](CC(C)C)NC(=O)[C@H](CC(C)C)NC(=O)OCc1ccccc1 [MG-132] (Cbz-Leu-Leu-Leu-aldehyde)	–	prevented the binding of (3)	decrease	significantly decreased the signal	–
epoxomicin	–	prevented the binding of (3)	–	–	–
Clc1ccc(COC(Cn2ccnc2)c2ccc(Cl)cc2Cl)c(Cl)c1 (stereo not drawn) [MO, Miconazole]	at least 40%	–	increase	remarkable increase in fluorescent signal	significant increase in activity
CN1CCN(CCCN2c3ccccc3Sc3ccc(C(F)(F)F)cc32)CC1 [TFP, trifluoperazine]	at least 40%	–	increase	–	significant increase in activity

— PMC9122039 (Chembiochem : a European journal of chemical biology, 2022)
